Assay outcomes deposited in PubChem by Johns Hopkins Ion Channel Center.
The list is not random: actives were taken first. Their share in the collection is about 3.1%.
KCNQ1 inh: inhibitors of human KCNQ1 potassium channel; CHO-K1 KCNQ1, FluxOR thallium flux fluorescence; hits give high values; B-score at 10 µM; actives 1.3% (n = 310,000); P51787;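 active = compounds whose thallium flux B-score, printed positive for inhibition, exceeds three library SD while starting fluorescence stays within three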;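 also: channel opened by potassium depolarization with thallium stimulus after 20 min compound exposure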
hERG rescue: shields human hERG channel from block by proarrhythmic agents; actives 0.51% (n = 310,000); Q12809; CHO-hERG, FluxOR thallium flux, dofetilide IC70 present; activation (rescue from dofetilide block), less the hit threshold, % at 10 µM; AID 1511;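 active = activation above the mean of controls blocked by dofetilide plus 5 SD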;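 also: thallium influx through hERG after potassium depolarization seen as dye fluorescence rise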
KCNK9 inh: inhibitors of human KCNK9 two-pore domain potassium channel; HEK293 KCNK9, FluxOR thallium flux fluorescence; hits give low values; AID 488922; actives 1.2% (n = 310,000); B-score at 10 µM;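 active = ratio B-score over 3 SD below the library mean, with starting fluorescence within 5 SD of its mean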;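 also: negative B-score means less thallium flux so channel inhibition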
Target sequence (Q9NPC2 whole entry, looked up, the tested form may be a part): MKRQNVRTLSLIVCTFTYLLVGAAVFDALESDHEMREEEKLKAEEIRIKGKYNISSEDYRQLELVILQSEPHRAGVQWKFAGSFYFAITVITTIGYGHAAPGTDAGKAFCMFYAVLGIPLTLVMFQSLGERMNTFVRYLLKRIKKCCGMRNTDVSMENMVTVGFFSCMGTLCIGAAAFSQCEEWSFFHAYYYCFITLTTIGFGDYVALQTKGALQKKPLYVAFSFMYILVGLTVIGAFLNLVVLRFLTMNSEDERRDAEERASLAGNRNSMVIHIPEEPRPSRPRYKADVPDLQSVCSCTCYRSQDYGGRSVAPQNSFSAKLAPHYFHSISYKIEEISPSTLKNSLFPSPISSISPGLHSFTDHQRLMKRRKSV
KCNK3 inh: human KCNK3 channel inhibition, primary screen; CHO-KCNK3 thallium flux, FluxOR fluorescence; hits give low values; B-score at 10 µM; actives 0.84% (n = 340,000);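 active = B-score under library mean minus 4 SD, starting fluorescence ratio at most library mean plus 5 SD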;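 also: more negative B-score means stronger inhibition of thallium flux through KCNK3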
KCNQ1 act: potentiators or activators of human KCNQ1 potassium channel; P51787; CHO-K1 KCNQ1, thallium flux FluxOR fluorescence; hits give high values; B-score at 10 µM; actives 0.35% (n = 310,000);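 active = fluorescence ratio B-score, a plate-corrected score, at least three library SD, with initial intensity B-score within 5 SD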
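assay system = KCNQ1-transfected CHO-K1 cells | medium = assay buffer with matched DMSO | probe or stimulus = depolarizing K+/Tl+ stimulus, K2SO4 and Tl2SO4 each 12.5 mM in 5x stock | dosing = single dose | incubation = dye 90 min, compound 20 min, room temperature | detection = kinetic FluxOR fluorescence, 10 s baseline plus 110 s post-stimulus | evaluation = ratio B score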
Numbers without * were called inactive; i = inactive; . = no result shown; ! = a repeat was not active.

SMILES | KCNQ1 inh | hERG rescue | KCNK9 inh | KCNK3 inh | KCNQ1 act
CC[n+]1c(/C=C/N(C)c2ccccc2)sc2ccc(Cl)cc21 | 6* | -23 | i | i | i
COC1C(C)OC(OC2CC(C)(O)Cc3cc4c(c(O)c32)C(=O)c2c(O)cc3c(c2C4=O)OC2OC3(C)C(O)C(N(C)C)C2O)C(OC)C1(C)OC (stereo unspecified) | . | . | . | i | .
O=C1/C(=C/c2cc3c(cc2Cl)OCO3)N2CCC1CC2 | i | -10 | i | . | i
CCCCCSc1cc(OC)c(CCN)cc1OC | 6* | -12 | i | i | i
O=C1NC(=O)N(c2ccc3c(c2)OCO3)C(=O)/C1=C\c1ccc(-c2ccccc2C(=O)O)o1 | i | -2 | i | i | i
CC(=O)OC1C(=O)OCC23CCC4(C)OC4C2OC2CC(OC(=O)C=CC=CC(=O)OCCC1C)C3(C)C21CO1 (stereo unspecified) | . | . | . | i | .
O=C(Cn1cc(C(=O)c2ccccc2)c2ccccc21)NCc1ccco1 | i | -8 | -9* | i | i
COc1ccccc1OCCCn1cc(C(C)=O)c2ccccc21 | i | -20 | i | i | i
O=C1C=CC(=O)C2C1C1(Cl)C(Cl)=C(Cl)C2(Cl)C1(Cl)Cl (stereo unspecified) | . | . | . | i | .
Cc1ccc2c(c1)C1CN(C)CCC1N2C(=S)Nc1cccnc1 (stereo unspecified) | i | -11 | i | i | i
CCN(CC)c1ccc(N=Cc2c(O)n(Cc3ccccc3)c(=O)[nH]c2=O)cc1 | 7*! | -12 | -7.3*! | i | i
COc1ccc(-c2cc(-c3ccccc3)[n+](C)c(-c3ccccc3)c2)cc1 | 12* | -28 | i | i | i
C=CCCC1(C(C)C)C(=O)NC(=S)NC1=O | . | . | . | i | .
Cc1ccc(-c2cc(-c3ccc(C)cc3)[n+](-c3ccc(C(=O)O)cc3)c(-c3ccc(C)cc3)c2)cc1 | i | -2 | i | i | i
CNc1ccc2oc(C[C@H]3O[C@@]4(CC[C@H]3C)O[C@H]([C@H](C)C(=O)c3ccc[nH]3)[C@H](C)C[C@H]4C)nc2c1C(=O)O | i | -5 | i | i | 38*
COc1ccc(NP(=O)(Oc2ccc(Cl)cc2)Oc2ccc(Cl)cc2)cc1OC | i | -11 | -7.1* | i | i
CN(C(=O)Oc1cccc2cccnc12)c1ccccc1 | i | -7 | i | i | i
CCCCn1c(=O)c(C(=O)NCc2ccccc2)c(O)c2ccccc21 | 8* | -2 | i | i | i
CCOc1ccc(-n2c(O)c(/C=C3\C=Nc4ccccc43)c(=O)[nH]c2=O)cc1 | 9* | -5 | i | i | i
COCC(=O)N1Cc2ccccc2-n2nncc2C1 | . | . | . | i | .
CN1CCN(C(=O)O[C@H]2c3nccnc3C(=O)N2c2ccc(Cl)cn2)CC1 | i | -4 | i | i | i
COc1ccccc1CCNC(=O)CCC(=O)N1CC2C[C@@H](C1)Cn1c2cccc1=O | i | -8 | i | i | i
COc1ccc2c(c1)C(c1ccc(N(CCCl)CCCl)cc1)=NCC2 | . | . | . | -8.7* | .
Oc1ccc(CC2(N3CCCC3)CCCCC2)cc1 | i | 7.7* | i | i | i
C[n+]1c(-c2ccccc2)cc(CCCCc2cc(-c3ccccc3)[n+](C)c(-c3ccccc3)c2)cc1-c1ccccc1 | 7* | -21 | i | i | i
SMILES | KCNQ1 inh | hERG rescue | KCNK9 inh | KCNK3 inh | KCNQ1 act
CN1c2ccc([N+](=O)[O-])cc2CC2(C(=O)NC(=O)N(c3ccc(Br)cc3)C2=O)C1c1ccccc1 (stereo unspecified) | 6* | -5 | i | i | i
COc1ccc(Cn2c(O)c(/C=N/NC(=O)c3ccccc3)c(=O)[nH]c2=O)cc1 | 7* | -16 | i | i | i
Cc1cccc(NP(=O)(Oc2ccccc2F)Oc2ccccc2F)c1 | i | -27 | -7.2* | i | i
C=CC[N+]1(C)C2CCC1CC(O)C2 (stereo unspecified) | i | 6.2* | i | i | i
Cn1cccc1CNCCc1ccccc1 | i | 6.4* | i | . | i
COc1ccc(OC)c(N2C(=O)/C(=C/c3ccco3)C(=O)NC2=S)c1 | i | 8.4* | i | . | i
COC(=O)C1=C(c2cccc(Cl)c2)C[C@@H]2CC[C@H]1N2C(=O)NCC1CC1 | . | . | . | i | .
COc1cccc(-n2c(C)nc3ccccc3c2=O)c1 | i | 0 | i | i | i
Cn1cc(/C=C2\C(=O)NC(=O)N(c3ccccc3)C2=O)c2ccccc21 | i | -8 | -8* | i | i
COC(=O)C1CN(C#N)N(c2ccc(Cl)cc2)C12c1ccccc1-c1ccccc12 (stereo unspecified) | i | -5 | -8.9* | i | i
CC12C=CC(=O)C=C1CC(O)C1C2CCC2(C)C1CCC2(C)O (stereo unspecified) | . | . | . | i | .
COC(=O)C1=C(c2ccc(Cl)c(C(F)(F)F)c2)C[C@@H]2CC[C@H]1N2C(=O)NCCOc1ccccc1Cl | . | . | . | i | .
CCC1CN1P1(=O)OCC(C)([N+](=O)[O-])CO1 (stereo unspecified) | . | . | . | i | .
CC[n+]1c(/C=C/C=C/c2ccc(N(C)C)cc2)sc2ccccc21 | i | -29 | -6.6* | -11* | i
c1ccc(-c2ccc(-c3n(-c4ccccn4)c4ccccc4[n+]3-c3ccccn3)cc2)cc1 | 9* | -31 | i | i | i
CC(C)CNC(=O)/C=C/C=C/CCCCCC/C=C/c1ccc2c(c1)OCO2 | . | . | . | -9.4* | .
Cc1cccc(OP(=O)(Nc2ccc(F)cc2)Oc2cccc(C)c2)c1 | 8* | -30 | i | i | i
Cc1ccc(OP(=O)(Nc2cccc(C)c2)Oc2ccc(C)cc2)cc1 | 6* | -3 | i | i | i
CCCn1c(C)cc(C=O)c1C | i | 5.6* | i | i | i
COc1ccc(C2SCC(=O)Nc3c2c(C)nn3-c2ccccc2)cc1 (stereo unspecified) | i | -6 | i | i | i
O=c1[nH]c(O)c(/C=C2/C=CC(c3cc(Cl)ccc3Cl)=N2)c(=O)[nH]1 | i | 7.2* | i | i | i
N#CCCn1cc(C(=O)Nc2ccccc2Cl)c(-c2ccc(F)cc2)n1 | i | 8.2* | i | i | i
COC(=O)Cn1cc(C(=O)c2ccccc2F)c2ccccc21 | i | -7 | i | i | i
CCCOC(=O)c1ccc(-[n+]2c(-c3ccccc3)cc(-c3ccccc3)cc2-c2ccccc2)cc1 | 12* | -36 | -7.7* | i | i
COc1ccc(N2C(=O)NC(=O)C(CCc3ccncc3)(CCc3ccncc3)C2=O)cc1 | i | 4.6* | i | i | i
O=C(c1ccc(-c2ccccc2)cc1)C1CCCN(Cc2ccn[nH]2)C1 (stereo unspecified) | i | -9 | i | i | 8*
C[C@]12CCC3C(CC[C@H]4[C@@H](O)[C@H](O)CC[C@]34C)C1CCC2=O (stereo partly specified) | . | . | . | i | .
